Measurements: ChEMBL document CHEMBL1139481, “Synthesis and biological activity of anticancer ether lipids that are specifically released by phospholipase A2 in tumor tissue” (J Med Chem, 2005)

Columns and labels:
Assay type in all cases: functional, cell-based
MDA-MB-435 [1] = assay: Inhibition of Akt phosphorylation in MDA-MB-435 cells after 2 hrs; details: Homo sapiens, MDA-MB-435, 2 h
Outline: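 MDA-MB-435 cells at 70% confluency, serum-starved 18 h, then given compound for 2 h and stimulated with insulin 10 µg/mL for 30 min. Lysates taken in Laemmli buffer after an ice-cold PBS wash. Western blot probed for Ser473 phospho-Akt, with total Akt as loading control. Controls: no insulin, and wortmannin 2 µM for 2 h before insulin.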

MDA-MB-435 [2] = assay: Cytotoxicity against human MDA-MB-435 cells after 3 days in serum free conditions by MTT assay; details: MDA-MB-435, 72 h
Outline: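 MDA-MB-435 cells grown in Dulbecco's modified Eagle medium with 10% FCS and 2 mM L-glutamine, then plated at 1 × 10^4/well 24 h before treatment. Lipids in PBS with 5-30% ethanol were added, and cells were incubated 3 days without serum to match the Akt study conditions. MTT read-out was expressed as percentage reduction in incorporated MTT, run in triplicate.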

HT-29 = assay: Cytotoxicity against human HT29 cells after 72 hrs by MTT assay; details: HT-29, 72 h
Outline: (§1)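 Cells (Caco-2 in Dulbecco's modified Eagle medium; HT-29 in McCoy's 5A; both with 10% FCS and 2 mM L-glutamine; KATO III in RPMI 1640 with 10% heat-inactivated FCS, 2 mM L-glutamine, 1 mM pyruvate, 5% CO2, 37 °C) plated at 1 × 10^4/well 24 h before adding AELs in PBS with 5-30% ethanol. After 72 h, MTT read-out. IC50 is 50% reduction in cell number; mean ± SD, n = 3-9.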

[3] = Cytotoxicity against human KATO3 cells after 72 hrs by MTT assay; details: KATO3, 72 h; outline: as §1
Caco-2 = assay: Cytotoxicity against human Caco-2 cells after 72 hrs by MTT assay; details: Caco-2, 72 h; outline: as §1

CCCCCCCCCCCCCCCCOC[C@@H](O)COP(=O)(O)OC[C@H](O)CO
IC50 (MDA-MB-435 [1]): 24 µM | IC50 (MDA-MB-435 [2]): 73 µM | IC50 (HT-29): 105 µM

CCCCCCCCCCCCCCCCOC[C@@H](O)COP(=O)(O)OC[C@@H](O)CO
IC50 (MDA-MB-435 [1]): 24 µM | IC50 (MDA-MB-435 [2]): 47 µM | IC50 (HT-29): 20 µM | IC50 [3]: 49 µM | IC50 (Caco-2): 75 µM

CCCCCCCCCCCCCCCCOP(=O)([O-])OCC[N+](C)(C)C [MILTEFOSINE]
IC50 (MDA-MB-435 [1]): 5 µM | IC50 (MDA-MB-435 [2]): 23 µM

CCCCCCCCCCCCCCCCCCOCC(COP(=O)([O-])OCC[N+](C)(C)C)OC (configuration not stated) [EDELFOSINE]
IC50 (MDA-MB-435 [1]): 3 µM | IC50 (MDA-MB-435 [2]): 12 µM
